Laboratory results: ChEMBL document CHEMBL4706600, “Synthesis, molecular modeling, in vivo study and anticancer activity against prostate cancer of (+) (S)-naproxen derivatives” (Eur J Med Chem, 2020)
Activity calls are given as the source filed them. The calls are words filed in the database; no cut-off is given here.

Legend:
[1] = system: LNCaP; test: Cytotoxicity against human LNCaP cells assessed as reduction in cell viability by […]; format: functional, cell-based
How it was run: (§1)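 Growth of PC-3, DU-145 and LNCaP prostate cancer lines read by MTS tetrazolium proliferation assay. Cisplatin served as the positive reference standard.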

[2] = system: PC-3; test: Cytotoxicity against human PC-3 cells assessed as reduction in cell viability by […]; format: functional, cell-based; how it was run: as §1
[3] = system: DU-145; test: Cytotoxicity against human DU-145 cells assessed as reduction in cell viability by […]; format: functional, cell-based; how it was run: as §1
[4] = molecular target: Methionine aminopeptidase 2 (Homo sapiens) (UniProt P50579); test: Inhibition of MetAP2 in human LNCaP cells assessed as reduction in AKT phosphorylation at 5 to 20 uM incubated upto 120 mins by Western blot analysis; format: cell-based; details: dose 5-20 µM, time min <=120
How it was run: (§2)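 LNCaP cells (1×10^6 per well, n = 3) plated in phenol-red-free RPMI-1640 with 1% FBS for 24 h, then exposed at 5 and 20 µM for 0, 15, 60 and 120 min. Lysates were assayed for total protein, and phosphorylated AKT, ERK, p38 and JNK were detected by Western blot.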
Target sequence in this assay (P50579 2-478 limits assumed): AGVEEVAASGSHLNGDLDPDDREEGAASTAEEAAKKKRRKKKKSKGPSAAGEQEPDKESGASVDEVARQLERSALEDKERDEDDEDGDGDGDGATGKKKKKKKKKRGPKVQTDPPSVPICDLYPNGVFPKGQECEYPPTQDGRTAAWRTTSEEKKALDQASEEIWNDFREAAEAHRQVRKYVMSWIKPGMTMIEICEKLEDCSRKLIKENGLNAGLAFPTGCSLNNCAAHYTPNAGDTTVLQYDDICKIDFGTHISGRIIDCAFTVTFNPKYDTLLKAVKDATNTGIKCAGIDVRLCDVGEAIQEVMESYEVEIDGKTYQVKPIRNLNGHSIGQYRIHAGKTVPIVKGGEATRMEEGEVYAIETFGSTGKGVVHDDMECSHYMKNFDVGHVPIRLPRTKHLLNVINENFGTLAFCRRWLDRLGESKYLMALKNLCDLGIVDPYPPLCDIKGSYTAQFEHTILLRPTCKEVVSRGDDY

[5] = molecular target: Methionine aminopeptidase 2 (Homo sapiens) (UniProt P50579); test: Inhibition of MetAP2 in human LNCaP cells assessed as reduction in JNK/MAPK phosphorylation at 5 to 20 uM incubated upto 120 mins by Western blot analysis; format: cell-based; details: dose 5-20 µM, time min <=120; how it was run: as §2
Target sequence in this assay (P50579 2-478 limits assumed): as above

[6] = molecular target: Methionine aminopeptidase 2 (Homo sapiens) (UniProt P50579); test: Inhibition of MetAP2 in human LNCaP cells assessed as reduction in ERK/MAPK phosphorylation at 5 to 20 uM incubated upto 120 mins by Western blot analysis; format: cell-based; details: dose 5-20 µM, time min <=120; how it was run: as §2
Target sequence in this assay (P50579 2-478 limits assumed): as above

[7] = molecular target: Methionine aminopeptidase 2 (Homo sapiens) (UniProt P50579); test: Inhibition of MetAP2 in human LNCaP cells assessed as reduction in P28/MAPK phosphorylation at 5 to 20 uM incubated upto 120 mins by Western blot analysis; format: cell-based; details: dose 5-20 µM; how it was run: as §2
Target sequence in this assay (P50579 2-478 limits assumed): as above

[8] = Toxicity in mouse assessed as effect on alanine transaminase level measured after 3 days by blood analyser(reference value: 679.50+/- 71.5 u/l); format: tissue-based; details: 72 h, time 3 day
[9] = system: LNCaP; test: Induction of apoptosis in human LNCAP cells assessed as up regulation of Caspase 3 expression upto 20 uM measured after 6 hrs by Rt-PCR; format: functional, cell-based; details: dose microM <=20, time 6.0 hrs, TDE = time-dependent effect
[10] = Toxicity in mouse assessed as effect on total protein level measured after 3 days by blood analyser(reference value: 5.7+/-0.4 g/dl); format: tissue-based; details: 72 h, time 3 day
[11] = system: LNCaP; test: Induction of apoptosis in human LNCAP cells assessed as up regulation of Caspase 9 expression upto 20 uM measured after 6 hrs by Rt-PCR; format: functional, cell-based; details: dose microM <=20, time 6.0 hrs, TDE = time-dependent effect
[12] = Toxicity in mouse assessed as effect on sodium level measured after 3 days by blood analyser(reference value: 148.33+/-1.89 mmol/l); format: tissue-based; details: 72 h, time 3 day
[13] = Toxicity in mouse assessed as effect on blood urea nitrogen level measured after 3 days by blood analyser(reference value: 27+/- 2.6 mg/dl); details: in vivo, 72 h, time 3 day
[14] = Toxicity in mouse assessed as effect on phosphate level measured after 3 days by blood analyser(reference value: 10.07+/- 1.06 mg/dl); format: tissue-based; details: 72 h, time 3 day
[15] = molecular target: Methionine aminopeptidase 2 (Homo sapiens) (UniProt P50579); test: Inhibition of MetAP2 (unknown origin) incubated measured at 12.5 to 200 uM for 30 mins by spectrophotometric analysis; details: dose 12.5-200 µM
Target sequence in this assay (P50579 whole entry, looked up): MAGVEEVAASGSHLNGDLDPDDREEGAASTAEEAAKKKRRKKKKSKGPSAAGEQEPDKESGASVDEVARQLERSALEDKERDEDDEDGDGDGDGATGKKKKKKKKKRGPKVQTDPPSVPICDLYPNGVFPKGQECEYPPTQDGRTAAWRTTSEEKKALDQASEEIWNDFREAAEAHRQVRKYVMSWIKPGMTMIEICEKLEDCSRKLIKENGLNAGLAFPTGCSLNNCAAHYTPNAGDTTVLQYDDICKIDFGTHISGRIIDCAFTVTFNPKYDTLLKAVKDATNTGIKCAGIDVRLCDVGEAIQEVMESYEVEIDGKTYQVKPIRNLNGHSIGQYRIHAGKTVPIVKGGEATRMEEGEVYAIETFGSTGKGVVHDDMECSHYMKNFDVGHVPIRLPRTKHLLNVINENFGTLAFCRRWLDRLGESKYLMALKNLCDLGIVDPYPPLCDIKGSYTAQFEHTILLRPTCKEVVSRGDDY

[16] = Toxicity in mouse assessed as effect on total bilirubin level measured after 3 days by blood analyser(reference value: 0.27+/- 0.05 mg/dl); format: tissue-based; details: 72 h, time 3 day
[17] = Toxicity in mouse assessed as effect on globulin level measured after 3 days by blood analyser(reference value: 3.17+/-0.31 g/dl); format: tissue-based; details: 72 h, time 3 day
[18] = Toxicity in mouse assessed as effect on alkaline phosphatase level measured after 3 days by blood analyser(reference value: 144.50+/- 83.5 u/l); format: tissue-based; details: 72 h, time 3 day
[19] = Toxicity in mouse assessed as effect on potassium level measured after 3 days by blood analyser(reference value: 10.7+/-2.2 mmol/l); format: tissue-based; details: 72 h, time 3 day
[20] = system: LNCaP; test: Antitumor activity against human LNCaP cells xenografted in mouse assessed as decrease in ROI of cancer tissue at 0.27 mg measured after 15 days by IVIS image analysis; format: functional; details: time 15 day
How it was run: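 LNCaP cells (5×10^6–6×10^6 cells/100 µL) injected subcutaneously into male nude mice; treatment given over 15 days, with controls receiving saline intraperitoneally every 4 days. Cancerous tissue visualized by in vivo imaging (IVIS).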

[21] = Toxicity in mouse assessed as effect on albumin level measured after 15 days by blood analyser(reference value: 2.6+/- 0.36 g/dl); details: 360 h
[22] = Toxicity in mouse assessed as effect on glucose level measured after 3 days by blood analyser(reference value: 192+/- 33 mg/dl); format: tissue-based; details: 72 h, time 3 day
[23] = Toxicity in mouse assessed as effect on keratin level measured after 3 days by blood analyser(reference value: 0.2+/- 0.07 mg/dl); format: tissue-based; details: 72 h, time 3 day
[24] = system: LNCaP; test: Induction of apoptosis in human LNCAP cells assessed as up regulation of Bax expression upto 20 uM measured after 6 hrs by Rt-PCR; format: functional, cell-based; details: dose microM <=20, time 6.0 hrs, TDE = time-dependent effect
[25] = system: LNCaP; test: Induction of apoptosis in human LNCAP cells assessed as down regulation of Bcl-2 expression upto 20 uM measured after 6 hrs by Rt-PCR; format: functional, cell-based; details: dose microM <=20, time 6.0 hrs

COc1ccc2cc([C@H](C)c3nnc(SCc4c(Cl)cccc4Cl)n3-c3ccc(Cl)cc3)ccc2c1
IC50 [1]: > 400 µM
IC50 [2]: 34.7 µM
IC50 [3]: 36.1 µM

COc1ccc2cc([C@H](C)c3nnc(SCc4ccc(F)cc4)n3-c3ccc(Cl)cc3)ccc2c1
IC50 [1]: 33.9 µM
IC50 [2]: 10.8 µM
IC50 [3]: 33.6 µM

COc1ccc2cc([C@H](C)c3nnc(SCc4c(Cl)cccc4Cl)n3-c3cccc(Cl)c3)ccc2c1
IC50 [1]: 73.7 µM
IC50 [2]: 165 µM
IC50 [3]: > 400 µM

COc1ccc2cc([C@H](C)c3nnc(SCc4ccc(Cl)cc4)n3-c3ccc(F)cc3)ccc2c1
IC50 [1]: > 400 µM
IC50 [2]: > 400 µM
IC50 [3]: 57.4 µM

COc1ccc2cc([C@H](C)c3nnc(SCc4c(C)cc(C)cc4C)n3-c3cccc(Cl)c3)ccc2c1
IC50 [1]: > 400 µM
IC50 [2]: 16.3 µM
IC50 [3]: 93.3 µM

COc1ccc2cc([C@H](C)c3nnc(SCc4c(Cl)cccc4Cl)n3-c3ccc(F)cc3)ccc2c1
IC50 [1]: 12.2 µM
IC50 [2]: 216 µM
IC50 [3]: 12.2 µM

COc1ccc(CSc2nnc([C@@H](C)c3ccc4cc(OC)ccc4c3)n2-c2ccc(F)cc2)cc1
inhibition [4]: inactive
inhibition [5]: inactive
IC50 [1]: 22.8 µM
inhibition [6]: inactive
IC50 [2]: > 400 µM
inhibition ([7]; time min <=120, in the assay text read “P38/MAPK” for “P28/MAPK”): inactive
IC50 [3]: > 400 µM

COc1ccc(CSc2nnc([C@@H](C)c3ccc4cc(OC)ccc4c3)n2-c2ccc(Cl)cc2)cc1
IC50 [1]: > 400 µM
IC50 [2]: > 400 µM
IC50 [3]: 72.6 µM

COc1ccc2cc([C@H](C)c3nnc(SCc4c(C)cc(C)cc4C)n3-c3ccc(F)cc3)ccc2c1
Activity [8]: 64.5 U/L
Activity [9]: Tde
inhibition [4]: Active
Activity [10]: 5.3 g/dL
inhibition [5]: Active
IC50 [1]: 2.21 µM
Activity [11]: Tde
Activity [12]: 137.5 mmol/L
Activity [13]: 21.5 mg/dL
Activity [14]: 7.15 mg/dL
inhibition [15]: Active
Activity [16]: 0.3 mg/dL
Activity [17]: 3.6 g/dL
inhibition [6]: Active
Activity [18]: 58 U/L
IC50 [2]: 43.3 µM
Activity [19]: 5.6 mmol/L
inhibition (INH) [20]: 55%
Activity [21]: 1.25 g/dL
Activity [22]: 154 mg/dL
Activity [23]: 0.25 mg/dL
inhibition ([7]; time min <=120): Active
Activity [24]: Tde
Activity [25]: Active
IC50 [3]: 10.2 µM

COc1cccc(CSc2nnc([C@@H](C)c3ccc4cc(OC)ccc4c3)n2-c2ccc(Cl)cc2)c1
IC50 [1]: 162 µM
IC50 [2]: 138 µM
IC50 [3]: > 400 µM

COc1ccc2cc([C@H](C)c3nnc(SCc4ccc(C)cc4)n3-c3ccc(Cl)cc3)ccc2c1
IC50 [1]: 52.2 µM
IC50 [2]: 8.4 µM
IC50 [3]: 18.8 µM

COc1ccc2cc([C@H](C)c3nnc(SCc4ccccc4)n3-c3ccc(Cl)cc3)ccc2c1
IC50 [1]: 50.4 µM
IC50 [2]: 14.2 µM
IC50 [3]: 35.8 µM

COc1ccc2cc([C@H](C)c3nnc(SCc4ccc(F)cc4)n3-c3ccc(F)cc3)ccc2c1
IC50 [1]: 104 µM
IC50 [2]: > 400 µM
IC50 [3]: 60.2 µM

COc1cccc(CSc2nnc([C@@H](C)c3ccc4cc(OC)ccc4c3)n2-c2ccc(F)cc2)c1
IC50 [1]: 14.5 µM
IC50 [2]: 211 µM
IC50 [3]: 19.2 µM

COc1ccc2cc([C@H](C)C(=O)NNC(=S)Nc3ccc(C(F)(F)F)cc3)ccc2c1
IC50 [1]: 92.8 µM
IC50 [2]: 64.3 µM
IC50 [3]: 62.2 µM

COc1ccc2cc([C@H](C)c3nnc(SCc4ccc(Cl)cc4)n3-c3ccc(Cl)cc3)ccc2c1
IC50 [1]: 110 µM
IC50 [2]: 5.8 µM
IC50 [3]: 109 µM

COc1ccc2cc([C@H](C)c3nnc(SCc4ccc(C)cc4)n3-c3ccc(F)cc3)ccc2c1
IC50 [1]: > 400 µM
IC50 [2]: 229 µM
IC50 [3]: 44.3 µM
